Reference: PMC5051546 (ACS chemical neuroscience, 2016)
Non-standard residues stand in square brackets, D forms with d. Residues, ends and D or L forms follow the SMILES beside them.

Assays:
Aβ(1–40) aggregates [1] = target: T1, Aβ(1–40) aggregates (Homo sapiens, UniProt P05067); assay: Nanoparticle tracking analysis; type: biochemical
Procedure, shortened: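 Aβ(1-40) stock prepared by dissolving in 50% acetonitrile, relyophilizing, and reconstituting in urea/glycine buffer at 12 mg/mL. Samples: 28 µM Aβ alone or with 1.4 µM test peptide, or peptide alone. Nanosight LM10, 405 nm laser, video capture started immediately. One 60-s video per time point over 2 h, room temperature, camera level 13. Buffers 0.02 µm-filtered. Number concentration taken from the instrument-defined scattering volume. Only particles above ~30 nm are detected.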

Aβ(1–40) fibrils = Aβ(1–40) fibrils (Homo sapiens, UniProt P05067); assay: Transmission electron microscopy; type: biochemical; conditions: 28 μM Aβ + 1.4 μM peptide; 24 h at 37 °C; PBSA
[2] = target: Aβ(1–40) fibril formation (Homo sapiens, UniProt P05067); assay: Thioflavin T; type: biochemical; conditions: 28 μM Aβ, 1.4 μM peptide; PBSA, 37 °C, up to 48 h; three replicates
Procedure, shortened: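 Aβ(1-40) stock in urea/glycine buffer, previously relyophilized from 50% acetonitrile. 28 µM Aβ incubated in PBSA at 37 °C alone or with 2.8, 1.4 or 0.28 µM test peptide. At 1 or 4, 24 and 48 h, aliquots mixed with 10 µM ThT in PBS. Excitation 440 nm, emission scanned 460–500 nm. Three serial spectra averaged, ThT/PBS background subtracted, 480 nm intensity compared.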

Aβ(1–40) aggregates [3] = target: T1, Aβ(1–40) aggregates; assay: Dynamic light scattering; type: biochemical; conditions: 28 μM Aβ, 1.4 μM peptide; 37 °C; 2 h; z-averaged hydrodynamic diameter; Aβ alone 400 nm after 2 h
[4] = Solubility of lyophilized peptide in PBS or water; type: physicochemical

T1 sequence (P05067 672-711 limits assumed): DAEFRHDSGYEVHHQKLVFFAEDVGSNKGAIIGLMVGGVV
Chain of Aβ(1–40) fibrils (P05067 672-711 limits assumed): as above
Chain of Aβ(1–40) fibril formation (P05067 672-711 limits assumed): as above

particles from peptide alone (NTA) (Aβ(1–40) aggregates [1]; 1.4 μM peptide in the absence of Aβ, detection limit ~30 nm, data not shown): no detectable particles above background
initial particle number concentration relative to Aβ alone (NTA) (Aβ(1–40) aggregates [1]; 28 μM Aβ, 1.4 μM peptide, PBSA, room temperature, shortly after mixing): about 2 fold
mean hydrodynamic diameter of aggregates after 2 h (NTA) (Aβ(1–40) aggregates [1]; 28 μM Aβ, 1.4 μM peptide, number-averaged): ~ 400 nm
mean hydrodynamic diameter of aggregates shortly after mixing (NTA) (Aβ(1–40) aggregates [1]; 28 μM Aβ, 1.4 μM peptide, number-averaged, Aβ alone ~80 nm): 120 nm
inhibition of ThT fluorescence at 20:1 Aβ/peptide [2]: partially inhibited
solubility ([4]; aqueous buffer): > 650 µg/mL
solubility ([4]; water): > 600 µM
SMILES: CC[C@H](C)[C@@H]1NC(=O)[C@H]([C@@H](C)O)NC(=O)[C@H](Cc2ccc(O)cc2)NC(=O)[C@H](CCCNC(=N)N)NC(=O)[C@@H]2CCCN2C(=O)[C@H]2CCCN2C(=O)[C@H]([C@@H](C)O)NC(=O)[C@H](C(C)C)NC(=O)[C@H](C(C)C)NC(=O)[C@H](CCCCN)NC(=O)[C@H](CO)NC(=O)[C@H](CCC(N)=O)NC(=O)[C@H](CO)NC(=O)[C@H](Cc2ccc(O)cc2)NC(=O)[C@H](CO)NC(=O)[C@H](Cc2ccc(O)cc2)NC(=O)[C@@H]2CCCN2C(=O)[C@H](CO)NC(=O)[C@H](CC(C)C)NC(=O)[C@H](CC(C)C)NC(=O)[C@H](C)NC(=O)[C@H](C)NC1=O [CG3] (cyclo(SKVVT[dP]PRYTIAALLSPYSYSQ))
Aβ aggregate morphology by TEM (Aβ(1–40) fibrils): still a large number of fibrils, but many appeared to be shorter
effect on size and growth rate of Aβ aggregates (DLS) (Aβ(1–40) aggregates [3]): size and growth rate of Aβ aggregates increased
